In brackets after ≈: the same amount, converted by molar mass. Marks after values point to notes of the source that are not given here.
What was measured:
[1] = Solubility of OHPCBs in the SULT assay buffer by light scattering at 400 nm; format: physicochemical
rSULT1A1 [2] = target: T1, rSULT1A1 (Rattus norvegicus, UniProt P17988); assay: Assay of OHPCBs as potential substrates of rSULT1A1; format: biochemical; conditions: presence of reducing agents; within limits of solubility
Method in brief: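 Recombinant rat SULT1A1 was expressed in E. coli at 29°C without IPTG and purified by PAP-agarose affinity with a PAP gradient in DTT-containing buffer. […] Substrate-dependent PAP formation was the read-out.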

rSULT2A3 = target: T2, rSULT2A3 (Rattus norvegicus, UniProt P22789); assay: Inhibition of rSULT2A3-catalyzed sulfation of DHEA; format: biochemical; conditions: for Inhibition of rSULT2A3 reached: DHEA as substrate, within solubility limits
T2 sequence (P22789 1-284): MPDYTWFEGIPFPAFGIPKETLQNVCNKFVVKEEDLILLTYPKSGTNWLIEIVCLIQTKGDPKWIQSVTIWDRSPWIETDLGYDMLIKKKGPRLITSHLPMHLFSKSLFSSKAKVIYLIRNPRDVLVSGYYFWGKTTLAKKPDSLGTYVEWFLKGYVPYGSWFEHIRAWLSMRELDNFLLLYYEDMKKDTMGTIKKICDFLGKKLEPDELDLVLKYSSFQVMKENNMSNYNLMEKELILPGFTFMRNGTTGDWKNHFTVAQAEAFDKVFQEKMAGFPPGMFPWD

rSULT1A1 [3] = target: T1, rSULT1A1; assay: Inhibition of rSULT1A1-catalyzed sulfation of 2-naphthol; format: biochemical
rSULT1A1 [4] = target: T1, rSULT1A1; assay: Sulfation of OHPCBs by rSULT1A1 pretreated with GSH or GSSG; format: biochemical; conditions: for Sulfation at varying OHPCB concentrations, rSULT1A1 pretreated with 1 mM GSSG: Fig. 3B; for Substrate inhibition in both reduced and oxidized rSULT1A1-catalyzed reactions: 1 mM GSH or 1 mM GSSG pretreatment; for Sulfation by GSSG-pretreated rSULT1A1 compared with GSH-pretreated enzyme: 1 mM GSSG vs 1 mM GSH, Fig. 3A
Method in brief: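 DTT was stripped from purified enzyme by gel filtration at 4°C, leaving less than 0.06 mM. Enzyme was held 1 h at 25°C under argon with 1 mM GSH or GSSG, and GSH was checked by DTNB. Assays used 0.75 μg enzyme, 0.25 M phosphate pH 7.0, 200 μM PAPS and no 2-mercaptoethanol, 6 min at 37°C. Test compound was 100 μM or varied. PAP formation was corrected by a no-compound blank, in duplicate or triplicate.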

rSULT1A1 [5] = target: T1, rSULT1A1; assay: Reversibility of the effect of GSSG on rSULT1A1 by reduction with DTT; format: biochemical; conditions: 25°C 1 hr pretreatment; 2-naphthol 250 μM, 4′-OH PCB 6 100 μM; mean and SD, n=3
hSULT2A1 = conditions: ref Liu et al., 2006; cited from earlier work
[6] = 37°C, 0.25 M potassium phosphate pH 7.0, […] (v/v) acetone, 7.5 mM 2-mercaptoethanol, light scattering
[7] = 37 °C, pH 7, aqueous buffer, kinetic from dmso stock

T1 sequence (P17988 whole entry): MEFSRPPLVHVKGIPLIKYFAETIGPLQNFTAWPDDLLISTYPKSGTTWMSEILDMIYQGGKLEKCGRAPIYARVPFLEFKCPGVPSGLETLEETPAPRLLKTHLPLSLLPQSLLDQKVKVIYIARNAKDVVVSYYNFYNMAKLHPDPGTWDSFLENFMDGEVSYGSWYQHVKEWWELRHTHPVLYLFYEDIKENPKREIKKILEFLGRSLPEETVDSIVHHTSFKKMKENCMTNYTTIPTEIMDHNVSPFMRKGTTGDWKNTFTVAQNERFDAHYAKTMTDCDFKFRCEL

## Oc1ccc(-c2ccc(Cl)c(Cl)c2)cc1Cl [4′-OH PCB 35]
[1]; [6]
  Solubility: 50 µM (≈ 13.7 µg/mL)
rSULT1A1 [2]
  Substrate inhibition with rSULT1A1: did not show substrate inhibition

## Oc1ccc(-c2ccc(Cl)cc2)c(Cl)c1 [4-OH PCB 8, 2,4′-Dichloro-biphenyl-4-ol]
[1]; [7]
  Solubility: ≥ 500 µM
rSULT2A3
  IC50: ~400 µM

## Oc1ccc(-c2cc(Cl)cc(Cl)c2)cc1Cl [4′-OH PCB 36]
[1]; [6]
  Solubility: 50 µM (≈ 13.7 µg/mL)
rSULT1A1 [3]; 2-naphthol as substrate, up to full inhibition or limit of solubility
  Inhibition of rSULT1A1 reached: about 65%

## Oc1ccc(-c2ccc(Cl)c(Cl)c2)c(Cl)c1 [4′-OH PCB 33, 2,3′,4′-Trichloro-biphenyl-4-ol]
[1]; [7]
  Solubility: 50 µM (≈ 13.7 µg/mL)
rSULT1A1 [4]
  Sulfation at varying OHPCB concentrations, rSULT1A1 pretreated with 1 mM GSSG: concentration-dependent sulfation
rSULT1A1 [3]
  IC50: 26.2 µM
rSULT2A3
  Inhibition of rSULT2A3 reached: less than 50%

## Oc1ccc(-c2ccccc2Cl)cc1Cl [4′-OH PCB 6, 3,2′-Dichloro-biphenyl-4-ol]
[1]; [7]
  Solubility: 250 µM (≈ 59.8 µg/mL)
rSULT1A1 [5]
  Rate of sulfation, rSULT1A1 pretreated with 1 mM GSSG: 37.3±4.0 nmoles of product/mg/min
rSULT1A1 [4]
  Sulfation at varying OHPCB concentrations, rSULT1A1 pretreated with 1 mM GSSG: concentration-dependent sulfation
rSULT1A1 [3]
  IC50: 22.7 µM
rSULT2A3
  Inhibition of rSULT2A3 reached: less than 50%

## Oc1ccc(-c2ccc(Cl)cc2Cl)cc1Cl [4′-OH PCB 25]
[1]; [6]
  Solubility: 100 µM (≈ 27.4 µg/mL)

## Oc1c(Cl)cc(-c2ccc(Cl)cc2Cl)cc1Cl [4′-OH PCB 68]
[1]; [6]
  Solubility: 50 µM (≈ 15.4 µg/mL)
hSULT2A1
  Substrate activity for hSULT2A1: good substrates

## Oc1ccc(-c2ccc(Cl)c(Cl)c2)cc1 [4′-OH PCB 12]
[1]; [6]
  Solubility: ≥500 µM

## Oc1ccc2ccccc2c1 [2-Naphthol]
rSULT1A1 [5]
  Rate of sulfation, rSULT1A1 pretreated with 1 mM GSSG: 50.2±2.1 ^c nmoles of product/mg/min
  Rate of sulfation, rSULT1A1 pretreated with 5 mM DTT: 38.3±4.7 nmoles of product/mg/min

## Oc1ccc(-c2ccc(Cl)cc2)cc1 [4′-OH PCB 3]
[1]; [6]
  Solubility: 300 µM (≈ 61.4 µg/mL)

## Oc1c(Cl)cc(-c2ccccc2Cl)cc1Cl [4-OH PCB 34]
[1]; [6]
  Solubility: 300 µM (≈ 82.1 µg/mL)
hSULT2A1
  Substrate activity for hSULT2A1: good substrates

## Oc1c(Cl)cc(-c2ccccc2)cc1Cl [4-OH PCB 14]
[1]; [6]
  Solubility: ≥1000 µM
rSULT1A1 [4]
  Sulfation at varying OHPCB concentrations, rSULT1A1 pretreated with 1 mM GSSG: concentration-dependent sulfation

## Oc1ccc(Cl)cc1-c1ccc(Cl)c(Cl)c1 [6′-OH PCB 35]
[1]; [6]
  Solubility: 100 µM (≈ 27.4 µg/mL)
rSULT1A1 [4]
  Substrate inhibition in both reduced and oxidized rSULT1A1-catalyzed reactions: absence of substrate inhibition
  Sulfation by GSSG-pretreated rSULT1A1 compared with GSH-pretreated enzyme: only slightly increased
rSULT1A1 [2]
  Substrate inhibition with rSULT1A1: did not show substrate inhibition

## Oc1ccc(-c2cc(Cl)ccc2Cl)cc1 [4′-OH PCB 9]
[1]; [6]
  Solubility: 500 µM (≈ 120 µg/mL)
hSULT2A1
  Inhibition of hSULT2A1: potent inhibitor
rSULT1A1 [4]
  Substrate inhibition in both reduced and oxidized rSULT1A1-catalyzed reactions: presence of substrate inhibition
  Sulfation by GSSG-pretreated rSULT1A1 compared with GSH-pretreated enzyme: only slightly increased
rSULT2A3
  Inhibition of rSULT2A3 reached: full inhibition
